Measurements collected from several papers.
Compare with care: the assays were run in different laboratories.
Cell line: HepG2
Effect on: cell growth or viability

SMILES	method	time	IC50 [µM]
COc1cc(NC(=N)CC(O)c2cc3c(F)cc(F)cc3c3cc(C(F)(F)F)ccc23)ccc1Br (centres unmarked)	neutral red	24 h	15.3
CC1=C(O)C(=O)C=C2C1=CC=C1[C@@]2(C)CC[C@@]2(C)[C@@H]3C[C@](C)(C(=O)O)CC[C@]3(C)CC[C@]12C	CCK-8	24 h	2.53
CN[C@@H]1C[C@H]2O[C@@](C)([C@@H]1OC)n1c3ccccc3c3c4c(c5c6ccccc6n2c5c31)C(=O)NC4			0.0383
N=C(CC(O)c1cc2c(F)cc(F)cc2c2cc(C(F)(F)F)ccc12)Nc1ccc(-c2ccc(F)cc2)cc1 (centres unmarked)	neutral red	24 h	10.5
COc1ccc(-c2cc(C(F)(F)F)c3c(N)c(C(=O)N4CCCC4)sc3n2)cc1		72 h	> 50
C#CCn1c(C(=O)/C=C/c2ccc(F)cc2)nc2ccccc21	LDH	48 h	1.72
CC(C)=CCC[C@](C)(O)[C@H]1CC[C@]2(C)[C@@H]1[C@H](O)C[C@@H]1[C@@]3(C)CC[C@H](O)C(C)(C)[C@@H]3[C@@H](O[C@@H]3O[C@H](CO)[C@@H](O)[C@H](O)[C@H]3O)C[C@]12C	CCK-8	24 h	32
Nc1c(C(=O)Nc2cccnc2)sc2nc(-c3ccccc3)cc(C(F)(F)F)c12		72 h	> 100
N=C(CC(O)c1cc2c(F)cc(F)cc2c2cc(C(F)(F)F)ccc12)Nc1ccccc1I (centres unmarked)	neutral red	24 h	160
Fc1ccc2c(-c3nc(Cc4ccccc4)cs3)nn(Cc3ccc(Cl)cc3Cl)c2c1		48 h	25.1
Nc1c(C(=O)N2CC(F)(F)C2)sc2ncccc12		72 h	> 100
